# Experimental data published in the EternaBench riboswitch data.
# System: MS2 coat protein
# Test: apparent Kd, MS2 coat protein; higher = weaker binding; RNA-MaP array; FMN 200 µM where present
# Procedure, shortened: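 The apparent Kd comes from binding curves fitted cluster by cluster, filtered, and summarised as a median. Those curves followed SNAP-549-labelled MS2 coat protein from 0.7 or 1.5 nM, doubling to 3 µM, on Illumina sequencing-chip clusters where stalled E. coli RNA polymerase had transcribed the designs, without and then with constant ligand. The buffer was 100 mM Tris-HCl pH 7.5, 80 mM KCl, 4 mM MgCl2, BSA, DTT, yeast tRNA and Tween-20, and green signal was normalised to red-channel RNA signal and control-cluster median Fmax.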
# [1] = designed as: OFF switch for flavin mononucleotide, no ligand
# [2] = ligand present: flavin mononucleotide, designed as: OFF switch for flavin mononucleotide
# [3] = designed as: ON switch for flavin mononucleotide, no ligand
# [4] = ligand present: flavin mononucleotide, designed as: ON switch for flavin mononucleotide
Sequence,apparent Kd [1] [nM],apparent Kd [2] [nM],apparent Kd [3] [nM],apparent Kd [4] [nM]
CUUUAGUGAGGAUAUCAGUGGUAAUACAAUAGUAUUACUACUGAGAAGGCACAUGAGGAUCACCCAUGUUCCUC,26.6,155,–,–
AGUCGGAGCAGAGGAUAUACAUGAGGAUCACCCAUGUAAAUGGAAGAAGCCUGGAAACAGGCAAUGUAGAAGGCUGCUCCGACA,132,708,–,–
UAUUAACACGAAGGAUAUGGUUACAUGAGGAUCACCCAUGUAUGUAUAUUGAUCUAGAUUUUUAACCAGAAGGUCGUGAGUAAA,50.8,72.2,–,–
CGCAUGCGUAGUAUUAGUUGCUGACAGGAUAUGACAUGAGGAUCACCCAUGUUUAUUAAGAAGAUUCAGAAGGGUCACGUUGCG,6.87,5.8,–,–
UGUCGGAGCAGAGGAUAUUACAUGAGGAUCACCCAUGUAUGAACCAAUAGCUGGGAACAGCAAUGUAAGAAGGCUGCUCCGACA,18.6,201,–,–
UGAUCGAGAGAUCUUAGAUUCUGGUAGGAUAUACAACAGUUGCGCUUUACAUGAGGAUCACCCAUGUAGAAGGACUAGAGUCUA,7.55,8.78,–,–
GUGAAGUGAGGAUAUACGAGAGAGGCUGAACCGGACGAGAAGUAGAAGGCACAUGAGGAUCACCCAUGUAAGGA,33,32.1,–,–
ACGUUCAAAGGAUAUACAUGAGGAUCACCCAUGUCCGUCAUGCAAGCGACGGUUUGCUGUAGAAGGUUGAACGC,22.4,114,–,–
UGUGUGAGACAGGAUAUGCCGGAUGAAAGGCAGGUAGAAGGGUCUACAUGAGGAUCACCCAUGUGGCCGGUUGG,17.4,18.7,–,–
AGUUAAUAUCGAGGAUAUCCUCAUAAACAUGAGGAUCACCCAUGUUAACAUGGAGAAGGCGAUAUUAACAGCAUGUUACAUGCA,–,–,268,20.2
UUAAAUCAUGUAGGAUAUGCAUGGCGAAGCUACGCAGAAGGACAUGAGGAUCACCCAUGUUCAAGCUACCGAGUUCGGUGGCAA,23.3,148,–,–
AUGGUUGUCGUAGGAUAUGUAGGAUAUUCCUACAUGAGGAUCACCCAUGUUCGCAUGGAAGAAGGACAGAAGGACGAUAACCAC,–,–,1310,8.46
AAUCCACAUGAGGAUCACCCAUGUCAGGAUAUGGUGACGCGGGUUUCGGUGCGUGUUGCCAGAAGGGACGGCUG,27,46.7,–,–
AAAUAGCUAGAGGAUAUCGGAUAGGAUUUACUACGAGAAGGUUAGACAUGAGGAUCACCCAUGUUCUGUUGGGA,41.5,39.2,–,–
UCGCUGCGAGGAUAUACAUGAGGAUCACCCAUGUACGGGUCCGGGUCUUCGUCUAUUGGUAGAAGGCGCAGUGA,54.2,277,–,–
UGUGUGAGACAGGAUAUGCCGGUUGUAUUGCUGGUAGAAGGGUCUACAUGAGGAUCACCCAUGUGGCCGGUUGG,18.6,23.2,–,–
UUUUUAAAUAUAGGAUAUGGAAACAUGAGGAUCACCCAUGUAUGAUAAGAUAAAUUAUGAUAUAGCCAGAAGGAUAUUAUUUUU,–,–,32.1,29.7
GUUAAACAUGAGGAUCACCCAUGUAAGGAUAUGCUGCGGUCGCGAUGAAGUGACUGCAGCAGAAGGUACAAUUG,109,75.9,–,–
AAAGUUUAAGCAGGAUAUCGACCAUUCCUUGAUGCUUCAUUGGUGCACAUGAGGAUCACCCAUGUCGAGAAGGGCUAUGAAGCU,15.6,47.4,–,–
UGGUUAUAUGAAGGAUAUACUUAACAUGAGGAUCACCCAUGUGGUGUUGUGAGUGAGUGAGUUUAGUAGAAGGUCAAUUCUUUU,176,197,–,–
AAAACAUGAGGAUCACCCAUGUAAAGAUCGGUUAAUAGAAGUGAGGAUAUGCUUAAUAUAAGGUAGCAGAAGGCACUGGGUACA,–,–,23.3,25.7
AGCUGGAGAGGAUAUACGUAGGUAAAAAAAGUCUGAUAACUACAUGAGGAUCACCCAUGUAGAAGGCUCUGGCA,16,43.8,–,–
UGUUGUAUUACAGGAUAUCUAUUGUUUUUAUUUAGAGAAGGGUAUUCACAUGAGGAUCACCCAUGUAUAUACGAGGAAGUUGUG,–,–,59.4,63.2
AACAAGUCAGGAUAUCAUACUAAUCACUUGCUUUAAAUGUAUGAGAAGGGACAUGAGGAUCACCCAUGUAAAGA,32.5,35.9,–,–
GAUCCACAUGAGGAUCACCCAUGUGAGGAUAUGAUACUAUGUACUUCGGUACAUAGUAUCAGAAGGCACGGAUC,27.1,31.6,–,–
CUCAUGUGAGGAUAUCAGUAGUGAUACGAUAGUAUUACUGCUGAGAAGGUACAUGAGGAUCACCCAUGUUCCUC,26.9,37.8,–,–
UUAUACGCUGAGGAUAUCAUCACUGAGAGGUGAUGAGAAGGCGGUACAUGAGGAUCACCCAUGUCUAUGGGCAG,291,418,–,–
